According to ChEMBL document CHEMBL4118253, “Expedient synthesis and biological evaluation of alkenyl acyclic nucleoside phosphonate prodrugs” (Bioorg Med Chem, 2018):

Experiments:
[1] = test system: Mammalian orthoreovirus 1; assay: Antiviral activity against Reovirus-1 infected in human HeLa cells assessed as inhibition of virus-induced cytopathicity; assay type: functional, organism-based; details: Mammalian orthoreovirus 1, HeLa
[2] = test system: Human betaherpesvirus 5; assay: Antiviral activity against Human cytomegalovirus AD169 infected in HEL cells assessed as inhibition of virus-induced cytopathicity; assay type: functional, organism-based; details: Human betaherpesvirus 5, AD169, HEL
[3] = test system: Punta Toro virus; assay: Antiviral activity against Punta Toro virus infected in African green monkey Vero cells assessed as inhibition of virus-induced cytopathicity; assay type: functional, organism-based
[4] = Cytotoxicity against human HeLa cells assessed as alteration of cell morphology by microscopic analysis; assay type: cell-based
[5] = test system: Influenza B virus; assay: Antiviral activity against Influenza B virus infected in MDCK cells assessed as inhibition of virus-induced cytopathicity by MTS assay; assay type: functional, organism-based
[6] = test system: Human alphaherpesvirus 1; assay: Antiviral activity against Herpes simplex virus 1 KOS infected in HEL cells assessed as inhibition of virus-induced cytopathicity; assay type: functional, organism-based; details: Human alphaherpesvirus 1, KOS
[7] = Cytotoxicity against HEL cells assessed as alteration of cell morphology by microscopic analysis; assay type: cell-based; details: human
In short: (§1)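 The value is the minimal cytotoxic concentration (MCC), the lowest concentration that causes a microscopically visible change in cell morphology. It was read in the same HEL or Vero cell cultures used for the antiviral tests.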

[8] = test system: Human alphaherpesvirus 3; assay: Antiviral activity against thymidine kinase deficient Varicella-Zoster virus infected in HEL cells assessed as reduction in virus plaque formation; assay type: functional, organism-based; details: Human alphaherpesvirus 3, HEL
[9] = test system: Yellow fever virus; assay: Antiviral activity against Yellow fever virus infected in African green monkey Vero cells assessed as inhibition of virus-induced cytopathicity; assay type: functional, organism-based
[10] = test system: Influenza A virus H3N2; assay: Antiviral activity against Influenza A virus H3N2 infected in MDCK cells assessed as inhibition of virus-induced visual cytopathicity; assay type: functional, organism-based
[11] = Cytotoxicity against African green monkey Vero cells assessed as alteration of cell morphology by microscopic analysis; assay type: cell-based; details: chlorocebus sabaeus; in short: as §1
[12] = test system: Respiratory syncytial virus; assay: Antiviral activity against Respiratory syncytial virus infected in human HeLa cells assessed as inhibition of virus-induced cytopathicity; assay type: functional, organism-based
[13] = test system: Human betaherpesvirus 5; assay: Antiviral activity against Human cytomegalovirus Davis infected in HEL cells assessed as inhibition of virus-induced cytopathicity; assay type: functional, organism-based; details: Human betaherpesvirus 5, Davis
[14] = test system: Human respirovirus 3; assay: Antiviral activity against Parainfluenza virus 3 infected in human HeLa cells assessed as inhibition of virus-induced cytopathicity; assay type: functional, organism-based; details: Human respirovirus 3, HeLa
[15] = test system: Vaccinia virus; assay: Antiviral activity against Vaccinia virus infected in HEL cells assessed as inhibition of virus-induced cytopathicity; assay type: functional, organism-based; details: Orthopoxvirus vaccinia
[16] = test system: Human coronavirus 229E; assay: Antiviral activity against Human coronavirus 229E infected in HEL cells assessed as inhibition of virus-induced cytopathicity; assay type: functional, organism-based
[17] = test system: Influenza A virus H3N2; assay: Antiviral activity against Influenza A virus H3N2 infected in MDCK cells assessed as inhibition of virus-induced cytopathicity by MTS assay; assay type: functional, organism-based
[18] = test system: Influenza B virus; assay: Antiviral activity against Influenza B virus infected in MDCK cells assessed as inhibition of virus-induced visual cytopathicity; assay type: functional, organism-based
[19] = test system: Human alphaherpesvirus 3; assay: Antiviral activity against thymidine kinase expressing Varicella-Zoster virus infected in HEL cells assessed as reduction in virus plaque formation; assay type: functional, organism-based; details: Human alphaherpesvirus 3, HEL
[20] = test system: Vesicular stomatitis virus; assay: Antiviral activity against Vesicular stomatitis virus infected in human HeLa cells assessed as inhibition of virus-induced cytopathicity; assay type: functional, organism-based
[21] = test system: Influenza A virus; assay: Antiviral activity against Influenza A virus H1N1 infected in MDCK cells assessed as inhibition of virus-induced cytopathicity by MTS assay; assay type: functional, organism-based
[22] = Cytotoxicity against MDCK cells assessed as alteration of cell morphology by microscopic analysis; assay type: cell-based, Canis lupus familiaris; details: dog
[23] = test system: Sindbis virus; assay: Antiviral activity against Sindbis Virus infected in African green monkey Vero cells assessed as inhibition of virus-induced cytopathicity; assay type: functional, organism-based
[24] = test system: Human alphaherpesvirus 1; assay: Antiviral activity against acyclovir-resistant thymidine kinase deficient Herpes simplex virus 1 KOS infected in HEL cells assessed as inhibition of virus-induced cytopathicity; assay type: functional, organism-based; details: Human alphaherpesvirus 1, KOS
[25] = test system: Coxsackievirus B4; assay: Antiviral activity against Coxsackie virus B4 infected in African green monkey Vero cells assessed as inhibition of virus-induced cytopathicity; assay type: functional, organism-based; details: Enterovirus B
[26] = test system: Human adenovirus 2; assay: Antiviral activity against Adenovirus 2 infected in HEL cells assessed as inhibition of virus-induced cytopathicity; assay type: functional, organism-based; details: Human mastadenovirus C
[27] = test system: Human alphaherpesvirus 2; assay: Antiviral activity against Herpes simplex virus 2 G infected in HEL cells assessed as inhibition of virus-induced cytopathicity; assay type: functional, organism-based; details: Human alphaherpesvirus 2, strain G
[28] = test system: Influenza A virus; assay: Antiviral activity against Influenza A virus H1N1 infected in MDCK cells assessed as inhibition of virus-induced visual cytopathicity; assay type: functional, organism-based
[29] = Half life in human serum by 31P NMR analysis; assay type: ADME, cell-free
[30] = Half life in rat serum by 31P NMR analysis; assay type: ADME, cell-free

| SMILES | EC50 [1] [µM] | EC50 [2] [µM] | EC50 [3] [µM] | MCC [4] [µM] | EC50 [5] [µM] | EC50 [6] [µM] | MCC [7] [µM] | EC50 [8] [µM] | EC50 [9] [µM] | EC50 [10] [µM] | MCC [11] [µM] | EC50 [12] [µM] | EC50 [13] [µM] | EC50 [14] [µM] | EC50 [15] [µM] | EC50 [16] [µM] | EC50 [17] [µM] | EC50 [18] [µM] | EC50 [19] [µM] | EC50 [20] [µM] | other results |
| --- | --- | --- | --- | --- | --- | --- | --- | --- | --- | --- | --- | --- | --- | --- | --- | --- | --- | --- | --- | --- | --- |
| C/C(=C\CP(=O)(N[C@@H](C)C(=O)OCc1ccccc1)Oc1ccccc1)Cn1ccc(=O)[nH]c1=O (stereo not given in full) | > 100 | > 100 | > 100 | > 100 | > 100 | > 100 | > 100 | > 100 | > 100 | > 100 | > 100 | > 100 | > 100 | > 100 | > 100 | > 100 | > 100 | > 100 | > 100 | > 100 | EC50 [21]: > 100 µM; MCC [22]: > 100 µM; EC50 [23]: > 100 µM; EC50 [24]: > 100 µM; EC50 [25]: > 100 µM; EC50 [26]: > 100 µM; EC50 [27]: > 100 µM; EC50 [28]: > 100 µM |
| C/C(=C/CP(=O)(N[C@@H](C)C(=O)OC(C)C)Oc1cccc2ccccc12)Cn1cc(C)c(=O)[nH]c1=O (stereo not given in full) | > 100 | > 20 | > 100 | ≥ 20 | > 100 | > 100 | 100 | 41.6 | > 100 | > 100 | ≥ 20 | > 100 | 44.7 | > 100 | > 100 | > 100 | > 100 | > 100 | 39.9 | > 100 | EC50 [21]: > 100 µM; MCC [22]: 100 µM; EC50 [23]: > 100 µM; EC50 [24]: > 100 µM; EC50 [25]: > 100 µM; EC50 [26]: > 100 µM; EC50 [27]: > 100 µM; EC50 [28]: > 100 µM |
| C/C(=C/CP(=O)(N[C@@H](C)C(=O)OC(C)C)Oc1cccc2c1CCCC2)Cn1ccc(=O)[nH]c1=O (stereo not given in full) | > 100 | > 20 | > 100 | > 100 | > 100 | > 100 | 100 | 100 | > 100 | > 100 | > 100 | > 100 | 54.7 | > 100 | > 100 | > 100 | > 100 | > 100 | 58.5 | > 100 | EC50 [21]: 100 µM; MCC [22]: 100 µM; EC50 [23]: > 100 µM; EC50 [24]: > 100 µM; EC50 [25]: > 100 µM; EC50 [26]: > 100 µM; EC50 [27]: > 100 µM; EC50 [28]: > 100 µM |
| C/C(=C\CP(=O)(N[C@@H](C)C(=O)OC(C)C)Oc1cccc2c1CCCC2)Cn1ccc(=O)[nH]c1=O (stereo not given in full) | > 100 | > 100 | > 100 | > 100 | > 100 | > 100 | > 100 | 71.5 | > 100 | > 100 | > 100 | > 100 | > 100 | > 100 | > 100 | > 100 | > 100 | > 100 | 29.9 | > 100 | EC50 [21]: > 100 µM; MCC [22]: > 100 µM; EC50 [23]: > 100 µM; EC50 [24]: > 100 µM; EC50 [25]: > 100 µM; EC50 [26]: > 100 µM; EC50 [27]: > 100 µM; EC50 [28]: > 100 µM |
| C/C(=C\CP(=O)(N[C@@H](C)C(=O)OCc1ccccc1)Oc1cccc2c1CCCC2)Cn1ccc(=O)[nH]c1=O (stereo not given in full) | > 100 | > 100 | > 100 | ≥ 100 | > 100 | > 100 | > 100 | 52.5 | > 100 | > 100 | ≥ 100 | > 100 | > 100 | > 100 | > 100 | > 100 | > 100 | > 100 | 55.7 | > 100 | EC50 [21]: > 100 µM; MCC [22]: > 100 µM; EC50 [23]: > 100 µM; EC50 [24]: > 100 µM; EC50 [25]: > 100 µM; EC50 [26]: > 100 µM; EC50 [27]: > 100 µM; EC50 [28]: > 100 µM |
| C/C(=C\CP(=O)(N[C@@H](C)C(=O)OC(C)C)Oc1cccc2c1CCCC2)Cn1cc(C)c(=O)[nH]c1=O (stereo not given in full) | > 100 | > 100 | > 100 | ≥ 20 | > 100 | > 100 | > 100 | 53.5 | > 100 | > 100 | ≥ 20 | > 100 | > 20 | > 100 | > 100 | > 100 | > 100 | > 100 | 58.5 | > 100 | t1/2 [29]: > 12 h; t1/2 [30]: > 12 h; EC50 [21]: > 100 µM; MCC [22]: > 100 µM; EC50 [23]: > 100 µM; EC50 [24]: > 100 µM; EC50 [25]: > 100 µM; EC50 [26]: > 100 µM; EC50 [27]: > 100 µM; EC50 [28]: > 100 µM |
